Screens (PubChem)
ADAM10 inh: human ADAM10 inhibitors, primary screen, biochemical, QFRET, HTS; Disintegrin and metalloproteinase domain-containing protein 10 (Homo sapiens), O14672; recombinant ADAM10, EDANS/DABCYL FRET peptide cleavage, 3 h; actives 0.62% (n = 370,000); inhibition, % at 7 µM; AID 720582, 2013;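 active = inhibition above a per-campaign cutoff equal to the mean of compounds falling between control-based bounds plus 3 SD, cut at about 20% in these data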
ADAM17 inh: ADAM17 inhibitors, primary screen, biochemical, QFRET; Disintegrin and metalloproteinase domain-containing protein 17 (Homo sapiens), P78536; recombinant ADAM17, EDANS/DABCYL FRET peptide cleavage; inhibition, % at 6.95 µM; actives 0.83% (n = 370,000); AID 720648, 2013;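 active = inhibition above the mean of compounds lying between control limits plus 3 SD, set per campaign, cut at about 8.5% in these data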
NR2E3 ag-1: inhibitors of NR2E3-RetCOR corepressor binding, primary screen, NR2E3 agonist project, biochemical, TR-FRET, GST-NR2E3, biotin-RetCOR; actives 0.12% (n = 320,000); inhibition of corepressor binding, % at 4.78 µM; Photoreceptor-specific nuclear receptor (Homo sapiens), Q9Y5X4; 1536-well;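 active = percent inhibition above the cutoff of mean plus 3 SD of all tested compounds, set per screening campaign, cut at about 20% in these data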
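Test system – NR2E3–RetCOR corepressor complex · Quantity – NR2E3 fusion 1.35 nM · Buffer or medium – Tris pH 7.5 · Incubation – Compound–protein incubation for 5 h at 4 °C · Technique – TR-FRET, Eu(K)-anti-GST donor, streptavidin-D2 acceptor, ex 340, em 617/671 nm · Evaluation – percent inhibition of 671/617 nm emission ratio versus biotin and DMSO controls · Plate – 1536-well format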
KLK7 zymogen act: proKLK7 zymogen activators, primary screen, biochemical, fluorescence intensity; actives 0.9% (n = 370,000); purified proKLK7, EDANS-DABCYL substrate fluorescence; 100% is mature enzyme control, 0% vehicle; Kallikrein-7 (Homo sapiens), P49862; AID 652039, 2013; activation, % at 7 µM;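 active = activation above the mean of all tested compounds plus 3 SD, computed per campaign excluding outliers beyond control limits, cut at about 13% in these data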
Target sequence (P49862 whole entry, looked up): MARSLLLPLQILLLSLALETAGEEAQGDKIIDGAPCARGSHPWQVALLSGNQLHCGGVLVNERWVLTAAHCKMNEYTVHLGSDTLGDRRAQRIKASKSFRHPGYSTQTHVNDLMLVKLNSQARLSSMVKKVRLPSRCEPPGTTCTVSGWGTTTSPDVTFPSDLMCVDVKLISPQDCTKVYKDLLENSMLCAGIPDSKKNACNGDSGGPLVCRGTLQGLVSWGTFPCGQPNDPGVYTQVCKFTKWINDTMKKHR
NR2E3 ag-2: NR2E3 agonists in two-hybrid cells, primary screen, cell-based, luminescence, CHO-S, Gal4-NCOR/VP16-NR2E3 | actives 0.35% (n = 360,000) | Photoreceptor-specific nuclear receptor (Homo sapiens), Q9Y5X4 | luciferase | inhibition of corepressor binding, % at 3.98 µM;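 active = inhibition above the mean of all tested compounds plus 3 SD, cut at about 70% in these data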;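 note: higher means lower luciferase signal from less NR2E3 corepressor binding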
GASC-1 inh: inhibitors of GASC-1 histone demethylase, primary screen, biochemical, fluorescence, DELFIA europium; Lysine-specific demethylase 4C (Homo sapiens), Q9H3R0; GST-JMJD2C(1-420) H3K9me3 demethylation; inhibition, % at 2.35 µM; actives 0.069% (n = 330,000); AID 2099, 2009;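 active = more than half of a compound's replicate wells show inhibition beyond 50%, single wells judged on their own value; inconclusive = some, but no more than half, of replicates pass 50% inhibition; inactive = no replicate passes 50% inhibition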;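 note: signal counts dimethyl H3K9 product captured on neutravidin plate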
Target sequence (Q9H3R0 1-420 limits assumed): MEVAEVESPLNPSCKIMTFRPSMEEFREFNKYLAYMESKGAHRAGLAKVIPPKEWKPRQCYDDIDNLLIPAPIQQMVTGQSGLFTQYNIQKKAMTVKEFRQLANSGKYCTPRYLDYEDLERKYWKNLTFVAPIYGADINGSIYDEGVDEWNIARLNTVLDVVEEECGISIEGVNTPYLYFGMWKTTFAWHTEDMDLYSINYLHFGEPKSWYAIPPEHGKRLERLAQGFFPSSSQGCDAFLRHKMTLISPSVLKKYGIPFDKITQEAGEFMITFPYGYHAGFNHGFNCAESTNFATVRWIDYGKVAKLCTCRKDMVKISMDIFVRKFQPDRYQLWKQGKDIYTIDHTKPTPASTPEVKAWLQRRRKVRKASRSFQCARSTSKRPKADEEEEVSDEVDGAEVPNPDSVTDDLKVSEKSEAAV
proKLK7 act conf: proKLK7 zymogen activators, confirmation, biochemical, fluorescence intensity, triplicate; shares compounds with KLK7 zymogen act; purified proKLK7, EDANS-DABCYL substrate fluorescence; scaled: vehicle 0, mature enzyme 100; activation, % at 7 µM; actives 68% (n = 3,200); AID 686949, 2013;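 active = activation, as change over the incubation, above the mean of all tested compounds plus 3 SD, cut at about 13% in these data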
EDANS interfere: EDANS-DABCYL substrate optical interference, artefact control for kallikrein-7 zymogen activator project, biochemical, fluorescence intensity, high throughput. actives 80% (n = 3,200). shares compounds with KLK7 zymogen act. activation, % at 7 µM. no enzyme, 4 h; solvent 0%, active enzyme control 100%;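 active = activation above the all-compound mean plus 3 SD, ignoring values outside control-based bounds, cut at about 4.8% in these data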;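 note: value is the 4 h activation minus the activation read at time zero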
Hits are given with their value; 0 = inactive; ? = inconclusive; - = no result shown. A selection: hits, their analogues and other compounds. The true share with any hit is near 2.5%.

SMILES	ADAM10 inh	ADAM17 inh	NR2E3 ag-1	KLK7 zymogen act	NR2E3 ag-2	GASC-1 inh	proKLK7 act conf	EDANS interfere
CC1CN(CC(=O)Nc2nc(-c3ccc(Cl)cc3)cs2)CC(C)O1 (stereo unspecified)	0	0	0	49.6	0	0	0	0
COc1ccc(OC)c(/C=N/n2c(COc3ccccc3)n[nH]c2=S)c1	0	0	-	20	0	0	43	37
CCCOc1ccc(C(=O)NNC(=O)CCNC(=O)c2ccco2)cc1OC	0	0	0	0	0	0	-	-
CCc1cc(=O)oc2c(CN3CCCC3)c(O)c(Cl)cc12	0	0	0	83.2	0	0	67.8	71.3
CCc1cc(=O)oc2c(CN3CCN(C)CC3)c(O)ccc12	0	0	0	37.6	0	0	72.0	70.5
COc1cc2c(OC)cccc2cc1C(=O)O	0	0	0	18	0	0	0	8.5
CCCCc1cc(=O)oc2c(CN3CCCC3)c(O)ccc12	0	0	0	77.2	0	0	65.5	74.5
CCC(=O)Oc1ccc2c(C)c(Cl)c(=O)oc2c1	0	0	0	40	0	0	672	655
C=CCNC(=O)c1c(CSc2ccccc2)noc1C(=O)NCc1ccccc1	0	0	0	0	0	0	-	-
CN(Cc1ccccc1)C1CCN(Cc2ccccc2[N+](=O)[O-])CC1	0	0	0	0	0	0	-	-
Cc1ccsc1/C=C1\Oc2cc(O)ccc2C1=O	0	0	-	15	0	-	21	24
CC1CCN(Cc2c(O)ccc3c2O/C(=C\c2ccco2)C3=O)CC1	-	-	0	-	0	0	-	-
COc1ccccc1CNC(=O)COC(=O)c1cc(-c2ccco2)nc2ccccc12	0	0	0	0	0	0	-	-
O=C(CSc1nnnn1-c1ccccc1)Nc1ccc(Cl)cc1	0	0	0	0	0	0	-	-
CCCCCCNC(=O)c1cc(-c2ccco2)nc2ccccc12	0	0	0	20	0	0	0	0
COc1ccc(NC(=O)C2=CC(c3cccs3)=NS(=O)(=O)N2C)cc1	0	0	0	0	0	0	-	-
CC(=O)c1ccc(/C=C/c2nc3ccccc3n2C)o1	0	0	0	40	0	0	71	71
COC(=O)c1sccc1-n1cc2c(c1-c1ccccc1)c(=O)n(C)c(=O)n2C	0	0	-	0	0	-	-	-
CCOC(=O)c1[nH]c(C)c(C(=O)NCc2ccc(C)cc2)c1C	0	0	0	0	0	0	-	-
NC(=O)COC(=O)c1cc(-c2ccco2)nc2ccccc12	0	0	0	161	0	0	63	72
COc1ccc(-c2cc(C(=O)N3CCCC3)c3ccccc3n2)cc1	0	0	0	21.8	0	0	0	0
COc1ccc(OC)c2sc(NC(=O)C3=COCCO3)nc12	0	0	0	56.1	0	0	0	0
Cc1cc(=O)oc2c3c(cc(OCC(=O)NCC(=O)O)c12)OC(C)(C)CC3	0	0	0	43.2	0	0	66.0	79.4
O=C(C[C@H]1C[C@H](C(=O)N2CCOCC2)[C@@]2(CCC3CCCC3)c3[nH]c4cc(-c5ccco5)ccc4c3CCN2C1=O)NCC12CC3CC(CC(C3)C1)C2	0	0	-	0	0	-	-	-
CCC1(CC)NC(=O)N(CC(=O)OCC(=O)Nc2ccc(OC(F)(F)F)cc2)C1=O	0	0	0	0	0	0	-	-
SMILES	ADAM10 inh	ADAM17 inh	NR2E3 ag-1	KLK7 zymogen act	NR2E3 ag-2	GASC-1 inh	proKLK7 act conf	EDANS interfere
COc1ccc(NC(=O)CCN2C(=O)c3ccccc3C2=O)c(OC)c1	0	0	0	0	0	0	-	-
Nc1ccc(-c2ncc(-c3ccccc3)o2)cc1	0	0	0	21	0	-	0	0
CCN(CC)CCNC(=O)c1cc2c(-c3cccc(OC)c3)nn(C)c2s1	0	0	0	24.2	0	0	0	6.9
COc1ccc(Nc2sc(C(=O)c3ccc(Cl)cc3)c(N)c2C(=O)Nc2ccccc2OC)cc1	0	0	0	0	0	0	-	-
Nc1ccc(-c2nc3ncccc3o2)c(Cl)c1	0	0	0	0	0	0	-	-
CCC(=O)Oc1ccc2c(c1)O/C(=C\c1ccco1)C2=O	0	0	0	51	0	0	478	467
CC(=O)Nc1ccc(-c2cc(C(=O)O)c3ccc(C)cc3n2)cc1	0	0	0	17	0	0	17	28
CCC(C)(C)n1nnnc1CN(Cc1cc2cc(OC)c(OC)cc2[nH]c1=O)C1CCCC1	0	0	0	16	0	0	0	0
CCN(CC)Cc1c(O)ccc2c(=O)c(Oc3ccccc3OC)c(C)oc12	0	0	0	89	0	0	65	69
CN(C)c1cccc(-c2nccc(N3CCC(C(N)=O)CC3)n2)c1	0	0	-	-	-	-	-	-
CCOC(=O)CNc1c(-c2ccc(O)cc2)nc2ccccn12	0	0	0	20	0	0	27	62
COc1ccc(OC)c(/C=N/NC(=O)c2ccncc2)c1	0	0	0	41.0	0	0	41.1	39.1
Cc1ccc(-c2cc(C(=O)O)c3sc(N4CCCCC4)nc3n2)cc1	0	0	0	25	0	0	19	23
O=C(NCCCN1CCCC1=O)c1cc(-c2ccc(F)cc2)nc2ccccc12	0	0	-	0	0	0	-	-
CC(C)C[C@H](NC1(C(=O)NCCc2c[nH]c3ccccc23)CCOCC1)C(=O)NCCCc1ccccc1	0	0	-	-	-	-	-	-
COc1ccc2c(c1OC)C(=O)OC2C/C(=N\NC(N)=O)c1ccccc1 (stereo unspecified)	0	0	0	0	0	0	-	-
Cc1cc(F)ccc1S(=O)(=O)Nc1ccccc1C(=O)NC1CCN(Cc2ccccc2)CC1	0	0	-	0	0	-	-	-
O=C(CCC(=O)Nc1ccccc1Cl)NNC(=O)Nc1cccc([N+](=O)[O-])c1	0	0	0	0	0	0	-	-
CCN(CC)Cc1c(O)c(Cl)cc2c3c(c(=O)oc12)CCCC3	0	0	0	49	0	0	66	75
COC(=O)C1=C(C)Nc2nnnn2C1c1cccnc1 (stereo unspecified)	0	0	0	0	0	0	-	-
COc1ccc(OC)c(/C=N\NC(=O)c2ccc(=O)n(C)c2)c1	0	0	0	16.2	0	0	0	10.1
